The results in this text go back to ChEMBL document CHEMBL1806444, “Synthesis of new chalcone derivatives bearing 2,4-thiazolidinedione and benzoic acid moieties as potential anti-bacterial agents” (2011).

The structures appear in SMILES notation. ≈ marks a conversion by molar mass, not a printed value.

Assay type in all cases: functional
Assay [1] concerns Staphylococcus aureus. As to the kind of experiment: Antibacterial activity against 10^5 CFU/mL methicillin-resistant Staphylococcus aureus CCARM 3167 assessed as inhibition of bacterial growth after 24 hrs by microtiter enzyme-linked immunosorbent assay. The note with it: CCARM 3167, 24 h. The method in brief: (§1)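 Broth microdilution MIC. Bacteria grown to mid-log phase in Mueller-Hinton broth, diluted 1000-fold, and inoculated at 10⁵ CFU/mL in MHB, 0.2 mL/well in 96-well plates. Compounds dissolved in DMSO, final DMSO not exceeding 0.05%, in serial dilutions. Oxacillin and norfloxacin served as positive controls. MIC is the lowest concentration giving complete growth inhibition after 24 h at 37 °C.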

Assay [2] relates to Staphylococcus aureus. The experiment in a line: Antibacterial activity against 10^5 CFU/mL Staphylococcus aureus KCTC 503 assessed as inhibition of bacterial growth after 24 hrs by microtiter enzyme-linked immunosorbent assay. The conditions noted are these: KCTC 503, 24 h.
The subject of assay [3] is Escherichia coli. The experiment in a line: Antibacterial activity against 10^5 CFU/mL Escherichia coli 1356 assessed as inhibition of bacterial growth after 24 hrs by microtiter enzyme-linked immunosorbent assay. The conditions noted are these: Escherichia coli, 1356, 24 h.
Assay [4] relates to Staphylococcus aureus. The experiment in a line: Antibacterial activity against 10^5 CFU/mL Staphylococcus aureus RN4220 assessed as inhibition of bacterial growth after 24 hrs by microtiter enzyme-linked immunosorbent assay. The note with it: RN4220, 24 h.
Assay [5] relates to Staphylococcus aureus. The experiment in a line: Antibacterial activity against 10^5 CFU/mL methicillin-resistant Staphylococcus aureus CCARM 3506 assessed as inhibition of bacterial growth after 24 hrs by microtiter enzyme-linked immunosorbent assay. The note with it: CCARM 3506, 24 h. The method in brief: as §1
Assay [6] concerns Staphylococcus aureus. The experiment in a line: Antibacterial activity against 10^5 CFU/mL quinolone-resistant Staphylococcus aureus CCARM 3519 assessed as inhibition of bacterial growth after 24 hrs by microtiter enzyme-linked immunosorbent assay. The note with it: CCARM 3519, 24 h. The method in brief:
as §1

The test system of assay [7] is Escherichia coli. As to the kind of experiment: Antibacterial activity against 10^5 CFU/mL Escherichia coli 1682 assessed as inhibition of bacterial growth after 24 hrs by microtiter enzyme-linked immunosorbent assay. The note with it: Escherichia coli, 1682, 24 h.
For assay [8], the system named is Staphylococcus aureus. As to the kind of experiment: Antibacterial activity against 10^5 CFU/mL quinolone-resistant Staphylococcus aureus CCARM 3505 assessed as inhibition of bacterial growth after 24 hrs by microtiter enzyme-linked immunosorbent assay. The note with it: CCARM 3505, 24 h. The method in brief: as §1
Assay [9] has as its system Staphylococcus aureus. The experiment in a line: Ratio of Norfloxacin MIC to compound MIC for methicillin-resistant Staphylococcus aureus CCARM 3506.
In assay [10] the test system is Staphylococcus aureus. The experiment in a line: Ratio of Norfloxacin MIC to compound MIC for methicillin-resistant Staphylococcus aureus CCARM 3167.
Assay [11] concerns Staphylococcus aureus. The experiment in a line: Ratio of oxacillin MIC to compound MIC for methicillin-resistant Staphylococcus aureus CCARM 3506.
The test system of assay [12] is Staphylococcus aureus. As to the kind of experiment: Ratio of oxacillin MIC to compound MIC for methicillin-resistant Staphylococcus aureus CCARM 3167.

For orientation: MIC means the lowest concentration found to suppress growth. For `O=C(O)c1ccc(CN2C(=O)S/C(=C\c3ccc(/C=C/C(=O)c4ccccc4Cl)cc3)C2=O)cc1`, the MIC in assay [1] was 1 µg/mL (≈ 1.98 µM); in [2], 2 µg/mL (≈ 3.97 µM); in [3], above 64 µg/mL; in assay [4], 1 µg/mL (≈ 1.98 µM); in assay [5], 1 µg/mL (≈ 1.98 µM); in assay [6], 2 µg/mL (≈ 3.97 µM). Moreover, the MIC in assay [7] was above 64 µg/mL; in assay [8], 2 µg/mL (≈ 3.97 µM).
With `O=C(O)c1ccc(CN2C(=O)S/C(=C\c3ccc(/C=C/C(=O)c4ccccc4)cc3)C2=O)cc1`, the Ratio was determined as 8 in [9], 8 in assay [10], 64 in [11] and 64 in assay [12]. Moreover, the MIC in [1] was 1 µg/mL (≈ 2.13 µM); in [2], 2 µg/mL (≈ 4.26 µM); in assay [3] it was above 64 µg/mL; in assay [4] it was 1 µg/mL (≈ 2.13 µM); in assay [5], 0.5 µg/mL (≈ 1.06 µM); in assay [6], 2 µg/mL (≈ 4.26 µM). Besides, the values for the MIC in assay [7] and in assay [8] were above 64 µg/mL and 2 µg/mL (≈ 4.26 µM), respectively.
In the case of `CCn1cc(C(=O)O)c(=O)c2cc(F)c(N3CCNCC3)cc21` [NORFLOXACIN], the MIC is 8 µg/mL (≈ 25.1 µM) in assay [1]; 2 µg/mL (≈ 6.26 µM) in assay [2]; 16 µg/mL (≈ 50.1 µM) in assay [3]; 2 µg/mL (≈ 6.26 µM) in assay [4]; 4 µg/mL (≈ 12.5 µM) in [5]; above 64 µg/mL in assay [6]. For the same compound, the MIC was 16 µg/mL (≈ 50.1 µM) in [7] and above 64 µg/mL in assay [8].
Consider `O=C(O)c1ccc(CN2C(=O)S/C(=C\c3ccc(/C=C/C(=O)c4ccccc4Br)cc3)C2=O)cc1`, for which the MIC is 1 µg/mL (≈ 1.82 µM) in [1]; 4 µg/mL (≈ 7.29 µM) in assay [2]; above 64 µg/mL in assay [3]; 2 µg/mL (≈ 3.65 µM) in assay [4]; 1 µg/mL (≈ 1.82 µM) in assay [5]; 2 µg/mL (≈ 3.65 µM) in [6]. The values for the MIC in assay [7] and in assay [8] were above 64 µg/mL and 2 µg/mL (≈ 3.65 µM), respectively.
On to `COc1ccccc1C(=O)/C=C/c1ccc(/C=C2\SC(=O)N(Cc3ccc(C(=O)O)cc3)C2=O)cc1`, for which the MIC in [1] is 2 µg/mL (≈ 4 µM); in [2] it was 4 µg/mL (≈ 8.01 µM); in assay [3], above 64 µg/mL; in assay [4], 2 µg/mL (≈ 4 µM); in [5], 2 µg/mL (≈ 4 µM); in assay [6], 2 µg/mL (≈ 4 µM). Also, the MIC in [7] was above 64 µg/mL; in assay [8], 4 µg/mL (≈ 8.01 µM).
In the case of `O=C(O)c1ccc(CN2C(=O)S/C(=C\c3ccc(/C=C/C(=O)c4cccc(O)c4)cc3)C2=O)cc1`, the MIC is 1 µg/mL (≈ 2.06 µM) in [1]; 4 µg/mL (≈ 8.24 µM) in assay [2]; above 64 µg/mL in assay [3]; 2 µg/mL (≈ 4.12 µM) in [4]; 1 µg/mL (≈ 2.06 µM) in assay [5]; 2 µg/mL (≈ 4.12 µM) in assay [6]. Moreover, the minimum inhibitory concentration (MIC) in assay [7] was above 64 µg/mL; in [8], 2 µg/mL (≈ 4.12 µM).
